Experimental data: ChEMBL document CHEMBL5724801, “EUbOPEN Chemogenomics Library - Multiplex” (2024)
“And” between values parts separate entries of the source, which are not always exact repeats. Identical values can stand only once.

Test system: Fibroblast
Assay: Multiplex assay against human fibroblast
Format: toxicity, cell-based
Outline: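 Phenotypes for tubulin, mitochondrial mass and membrane permeability are expressed as per cents of healthy-nucleus cells. Cells were stained live at seeding with Hoechst33342, BioTracker Green Microtubule Cytoskeleton Dye, MitoTracker Red and Annexin V Alexa Fluor 680, then imaged after compound addition on a CQ1 microscope at 37°C and 5% CO2. Machine-learning gating in CellPathfinder separated Hoechst high-intensity objects from normal cells, divided normal cells by nuclear state (healthy, pyknosed, fragmented) and divided pyknosed cells into mitotic or apoptotic.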

[1] = 12 h, 1 µM, compound concentration 1 uM
[2] = 12 h, 10 µM, compound concentration 10 uM
[3] = 24 h, 1 µM, compound concentration 1 uM
[4] = 24 h, 10 µM, compound concentration 10 uM
[5] = 48 h, 1 µM, compound concentration 1 uM
[6] = 48 h, 10 µM, compound concentration 10 uM

## Cc1ccc(OCC(O)C(C)NC(C)C)c2c1CCC2.Cl (stereo not drawn)
[1]
  Population Apoptotic (%): 36% and 28%
  Population Fragmented Nuclei (%): 10% and 17%
  Population Healthy Nuclei (%): 68% and 55%
  Population Hoechst High Intensity Objects (%): 0% and 9%
  Population Membrane Permeable-Phenotype (%): 0% and 4%
  Population Mitochondria Different-Phenotype (%): 3% and 7%
  Population Mitotic Cells (%): 63% and 71%
  Population Normal (%): 99% and 90%
  Population Pyknosed Nuclei (%): 20% and 27%
  Population Tubulin-Different-Phenotype (%): 26% and 50%
  Total Cell Count: 159 and 210
[2]
  Population Apoptotic (%): 47% and 25%
  Population Fragmented Nuclei (%): 39% and 33%
  Population Healthy Nuclei (%): 47% and 50%
  Population Hoechst High Intensity Objects (%): 1% and 2%
  Population Membrane Permeable-Phenotype (%): 0% and 7%
  Population Mitochondria Different-Phenotype (%): 12% and 17%
  Population Mitotic Cells (%): 52% and 74%
  Population Normal (%): 98% and 97%
  Population Pyknosed Nuclei (%): 12% and 16%
  Population Tubulin-Different-Phenotype (%): 52% and 54%
  Total Cell Count: 138 and 168
[3]
  Population Apoptotic (%): 57% and 20%
  Population Fragmented Nuclei (%): 11% and 27%
  Population Healthy Nuclei (%): 74% and 46%
  Population Hoechst High Intensity Objects (%): 0% and 15%
  Population Membrane Permeable-Phenotype (%): 4% and 1%
  Population Mitochondria Different-Phenotype (%): 5% and 8%
  Population Mitotic Cells (%): 42% and 80%
  Population Normal (%): 100% and 84%
  Population Pyknosed Nuclei (%): 13% and 26%
  Population Tubulin-Different-Phenotype (%): 30% and 52%
  Total Cell Count: 154 and 201
[4]
  Population Apoptotic (%): 35% and 36%
  Population Fragmented Nuclei (%): 39% and 35%
  Population Healthy Nuclei (%): 49% and 50%
  Population Hoechst High Intensity Objects (%): 1% and 5%
  Population Membrane Permeable-Phenotype (%): 1% and 4%
  Population Mitochondria Different-Phenotype (%): 13% and 14%
  Population Mitotic Cells (%): 64% and 63%
  Population Normal (%): 98% and 94%
  Population Pyknosed Nuclei (%): 11% and 13%
  Population Tubulin-Different-Phenotype (%): 63% and 65%
  Total Cell Count: 151 and 168
[5]
  Population Apoptotic (%): 64% and 34%
  Population Fragmented Nuclei (%): 16% and 37%
  Population Healthy Nuclei (%): 71% and 42%
  Population Hoechst High Intensity Objects (%): 4% and 11%
  Population Membrane Permeable-Phenotype (%): 0% and 5%
  Population Mitochondria Different-Phenotype (%): 1% and 8%
  Population Mitotic Cells (%): 35% and 65%
  Population Normal (%): 95% and 88%
  Population Pyknosed Nuclei (%): 11% and 20%
  Population Tubulin-Different-Phenotype (%): 23% and 60%
  Total Cell Count: 155 and 196
[6]
  Population Apoptotic (%): 71% and 60%
  Population Fragmented Nuclei (%): 35% and 39%
  Population Healthy Nuclei (%): 50%
  Population Hoechst High Intensity Objects (%): 1% and 7%
  Population Membrane Permeable-Phenotype (%): 0% and 5%
  Population Mitochondria Different-Phenotype (%): 9% and 10%
  Population Mitotic Cells (%): 28% and 40%
  Population Normal (%): 98% and 92%
  Population Pyknosed Nuclei (%): 13% and 10%
  Population Tubulin-Different-Phenotype (%): 68% and 63%
  Total Cell Count: 155 and 157

## Cn1cc(C(=O)OCC2CCN(CCNS(C)(=O)=O)CC2)c2ccccc21
[1]
  Population Apoptotic (%): 44% and 33%
  Population Fragmented Nuclei (%): 13% and 21%
  Population Healthy Nuclei (%): 71% and 46%
  Population Hoechst High Intensity Objects (%): 1% and 4%
  Population Membrane Permeable-Phenotype (%): 0% and 9%
  Population Mitochondria Different-Phenotype (%): 3% and 1%
  Population Mitotic Cells (%): 55% and 66%
  Population Normal (%): 98% and 95%
  Population Pyknosed Nuclei (%): 14% and 32%
  Population Tubulin-Different-Phenotype (%): 23% and 37%
  Total Cell Count: 202 and 164
[2]
  Population Apoptotic (%): 48% and 25%
  Population Fragmented Nuclei (%): 29% and 32%
  Population Healthy Nuclei (%): 55% and 51%
  Population Hoechst High Intensity Objects (%): 3% and 5%
  Population Membrane Permeable-Phenotype (%): 0% and 5%
  Population Mitochondria Different-Phenotype (%): 9% and 7%
  Population Mitotic Cells (%): 51% and 75%
  Population Normal (%): 96% and 94%
  Population Pyknosed Nuclei (%): 14% and 16%
  Population Tubulin-Different-Phenotype (%): 41% and 47%
  Total Cell Count: 207 and 184
[3]
  Population Apoptotic (%): 31% and 30%
  Population Fragmented Nuclei (%): 13% and 25%
  Population Healthy Nuclei (%): 74% and 47%
  Population Hoechst High Intensity Objects (%): 5% and 2%
  Population Membrane Permeable-Phenotype (%): 0% and 7%
  Population Mitochondria Different-Phenotype (%): 0% and 6%
  Population Mitotic Cells (%): 68% and 69%
  Population Normal (%): 94% and 97%
  Population Pyknosed Nuclei (%): 11% and 26%
  Population Tubulin-Different-Phenotype (%): 23% and 48%
  Total Cell Count: 201 and 168
[4]
  Population Apoptotic (%): 80% and 41%
  Population Fragmented Nuclei (%): 33% and 40%
  Population Healthy Nuclei (%): 53% and 43%
  Population Hoechst High Intensity Objects (%): 5% and 4%
  Population Membrane Permeable-Phenotype (%): 0% and 3%
  Population Mitochondria Different-Phenotype (%): 3% and 5%
  Population Mitotic Cells (%): 20% and 58%
  Population Normal (%): 94% and 95%
  Population Pyknosed Nuclei (%): 13% and 16%
  Population Tubulin-Different-Phenotype (%): 42% and 52%
  Total Cell Count: 201 and 188
[5]
  Population Apoptotic (%): 54% and 52%
  Population Fragmented Nuclei (%): 14% and 33%
  Population Healthy Nuclei (%): 72% and 54%
  Population Hoechst High Intensity Objects (%): 5% and 4%
  Population Membrane Permeable-Phenotype (%): 0% and 5%
  Population Mitochondria Different-Phenotype (%): 1% and 2%
  Population Mitotic Cells (%): 45% and 47%
  Population Normal (%): 94% and 95%
  Population Pyknosed Nuclei (%): 12%
  Population Tubulin-Different-Phenotype (%): 23% and 43%
  Total Cell Count: 197 and 177
[6]
  Population Apoptotic (%): 68% and 50%
  Population Fragmented Nuclei (%): 28% and 40%
  Population Healthy Nuclei (%): 58% and 46%
  Population Hoechst High Intensity Objects (%): 9% and 6%
  Population Membrane Permeable-Phenotype (%): 0% and 2%
  Population Mitochondria Different-Phenotype (%): 9% and 8%
  Population Mitotic Cells (%): 32% and 50%
  Population Normal (%): 90% and 93%
  Population Pyknosed Nuclei (%): 13% and 12%
  Population Tubulin-Different-Phenotype (%): 49% and 60%
  Total Cell Count: 199 and 190

## C[C@H](NC(=O)CNC(=O)c1cccc(Cl)c1)c1ccccc1
[1]
  Population Apoptotic (%): 50% and 44%
  Population Fragmented Nuclei (%): 18% and 28%
  Population Healthy Nuclei (%): 71% and 53%
  Population Hoechst High Intensity Objects (%): 0% and 3%
  Population Membrane Permeable-Phenotype (%): 0% and 6%
  Population Mitochondria Different-Phenotype (%): 4% and 2%
  Population Mitotic Cells (%): 50% and 56%
  Population Normal (%): 100% and 96%
  Population Pyknosed Nuclei (%): 10% and 18%
  Population Tubulin-Different-Phenotype (%): 17% and 41%
  Total Cell Count: 94 and 140
[2]
  Population Apoptotic (%): 48% and 43%
  Population Fragmented Nuclei (%): 15% and 31%
  Population Healthy Nuclei (%): 58% and 43%
  Population Hoechst High Intensity Objects (%): 2% and 1%
  Population Membrane Permeable-Phenotype (%): 0% and 13%
  Population Mitochondria Different-Phenotype (%): 8% and 3%
  Population Mitotic Cells (%): 51% and 56%
  Population Normal (%): 97% and 98%
  Population Pyknosed Nuclei (%): 26% and 24%
  Population Tubulin-Different-Phenotype (%): 35% and 54%
  Total Cell Count: 106 and 124
[3]
  Population Apoptotic (%): 43% and 33%
  Population Fragmented Nuclei (%): 17% and 30%
  Population Healthy Nuclei (%): 65% and 50%
  Population Hoechst High Intensity Objects (%): 1% and 3%
  Population Membrane Permeable-Phenotype (%): 1% and 8%
  Population Mitochondria Different-Phenotype (%): 3% and 4%
  Population Mitotic Cells (%): 56% and 66%
  Population Normal (%): 98% and 96%
  Population Pyknosed Nuclei (%): 17% and 19%
  Population Tubulin-Different-Phenotype (%): 25% and 42%
  Total Cell Count: 93 and 145
[4]
  Population Apoptotic (%): 52% and 56%
  Population Fragmented Nuclei (%): 14% and 33%
  Population Healthy Nuclei (%): 61% and 45%
  Population Hoechst High Intensity Objects (%): 2% and 5%
  Population Membrane Permeable-Phenotype (%): 1% and 5%
  Population Mitochondria Different-Phenotype (%): 3% and 7%
  Population Mitotic Cells (%): 48% and 43%
  Population Normal (%): 97% and 94%
  Population Pyknosed Nuclei (%): 24% and 20%
  Population Tubulin-Different-Phenotype (%): 45% and 64%
  Total Cell Count: 107 and 118
[5]
  Population Apoptotic (%): 33% and 40%
  Population Fragmented Nuclei (%): 20% and 29%
  Population Healthy Nuclei (%): 67% and 52%
  Population Hoechst High Intensity Objects (%): 1% and 3%
  Population Membrane Permeable-Phenotype (%): 0% and 4%
  Population Mitochondria Different-Phenotype (%): 0% and 2%
  Population Mitotic Cells (%): 66% and 60%
  Population Normal (%): 98% and 96%
  Population Pyknosed Nuclei (%): 12% and 17%
  Population Tubulin-Different-Phenotype (%): 26% and 44%
  Total Cell Count: 95 and 147
[6]
  Population Apoptotic (%): 68% and 69%
  Population Fragmented Nuclei (%): 15% and 38%
  Population Healthy Nuclei (%): 56% and 50%
  Population Hoechst High Intensity Objects (%): 7% and 4%
  Population Membrane Permeable-Phenotype (%): 1% and 6%
  Population Mitochondria Different-Phenotype (%): 15% and 5%
  Population Mitotic Cells (%): 31% and 30%
  Population Normal (%): 92% and 95%
  Population Pyknosed Nuclei (%): 27% and 11%
  Population Tubulin-Different-Phenotype (%): 50% and 67%
  Total Cell Count: 112 and 121
